# What was measured:
# Type in all cases: functional
# Staphylococcus aureus [1] = assay: Antibacterial activity against Staphylococcus aureus CCM 4516/08 after 24 hrs by microbroth dilution method; settings: CCM 4516/08, 24 h
# Outline: (§1)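 Microbroth dilution modified per M07-A07 in Mueller-Hinton broth, pH 7.4 (±0.2). Inoculum in sterile water adjusted to 0.5 McFarland. MIC taken as growth reduction of at least 90% (IC90) versus control, read visually and at 540 nm after 24 and 48 h incubation in the dark.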
# Staphylococcus aureus [2] = assay: Antibacterial activity against Staphylococcus aureus CCM 4516/08 after 48 hrs by microbroth dilution method; settings: CCM 4516/08, 48 h
# Outline: (§2)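 Microdilution broth method modified after M07-A07 in Mueller-Hinton broth adjusted to pH 7.4 (±0.2). Inoculum prepared in sterile water to 0.5 McFarland (1.5 × 10^8 CFU/mL). MIC taken as growth reduction versus control (IC95 per table header), read visually and spectrophotometrically at 540 nm after 24 and 48 h incubation in the dark.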
# Staphylococcus aureus [3] = assay: Antibacterial activity against methicillin-resistant Staphylococcus aureus H 5996/08 after 24 hrs by microbroth dilution method; settings: H 5996/08, 24 h; outline: as §2
# Staphylococcus aureus [4] = assay: Antibacterial activity against methicillin-resistant Staphylococcus aureus H 5996/08 after 48 hrs by microbroth dilution method; settings: H 5996/08, 48 h; outline: as §2
# [5] = system: Staphylococcus epidermidis; assay: Antibacterial activity against Staphylococcus epidermidis H 6966/08 after 24 hrs by microbroth dilution method; settings: H 6966/08, 24 h; outline: as §1
# [6] = system: Staphylococcus epidermidis; assay: Antibacterial activity against Staphylococcus epidermidis H 6966/08 after 48 hrs by microbroth dilution method; settings: H 6966/08, 48 h; outline: as §1
# Enterococcus sp. [7] = assay: Antibacterial activity against Enterococcus sp. J 14365/08 after 24 hrs by microbroth dilution method; settings: J 14365/08, 24 h; outline: as §1
# Enterococcus sp. [8] = assay: Antibacterial activity against Enterococcus sp. J 14365/08 after 48 hrs by microbroth dilution method; settings: J 14365/08, 48 h; outline: as §1
# Escherichia coli [9] = assay: Antibacterial activity against Escherichia coli CCM 4517 after 24 hrs by microbroth dilution method; settings: CCM 4517, 24 h; outline: as §1
# Escherichia coli [10] = assay: Antibacterial activity against Escherichia coli CCM 4517 after 48 hrs by microbroth dilution method; settings: CCM 4517, 48 h; outline: as §1
# Klebsiella pneumoniae [11] = assay: Antibacterial activity against Klebsiella pneumoniae D 11750/08 after 24 hrs by microbroth dilution method; settings: D 11750/08, 24 h; outline: as §1
# Klebsiella pneumoniae [12] = assay: Antibacterial activity against Klebsiella pneumoniae D 11750/08 after 48 hrs by microbroth dilution method; settings: D 11750/08, 48 h; outline: as §1
# Klebsiella pneumoniae [13] = assay: Antibacterial activity against ESBL-positive Klebsiella pneumoniae J 14368/08 after 24 hrs by microbroth dilution method; settings: J 14368/08, 24 h; outline: as §1
# Klebsiella pneumoniae [14] = assay: Antibacterial activity against ESBL-positive Klebsiella pneumoniae J 14368/08 after 48 hrs by microbroth dilution method; settings: J 14368/08, 48 h; outline: as §1
# Candida albicans [15] = assay: Antifungal activity against Candida albicans ATCC 44859 after 24 hrs by microbroth dilution method; settings: ATCC 44859, 24 h
# Candida albicans [16] = assay: Antifungal activity against Candida albicans ATCC 44859 after 48 hrs by microbroth dilution method; settings: ATCC 44859, 48 h
# Candida tropicalis [17] = assay: Antifungal activity against Candida tropicalis 156 after 24 hrs by microbroth dilution method; settings: Candida tropicalis, 156, 24 h
# Candida tropicalis [18] = assay: Antifungal activity against Candida tropicalis 156 after 48 hrs by microbroth dilution method; settings: Candida tropicalis, 156, 48 h
# Pichia kudriavzevii [19] = assay: Antifungal activity against Candida krusei E28 after 24 hrs by microbroth dilution method; settings: E28, 24 h
# Pichia kudriavzevii [20] = assay: Antifungal activity against Candida krusei E28 after 48 hrs by microbroth dilution method; settings: E28, 48 h
# Nakaseomyces glabratus [21] = assay: Antifungal activity against Candida glabrata 20/I after 24 hrs by microbroth dilution method
# Nakaseomyces glabratus [22] = assay: Antifungal activity against Candida glabrata 20/I after 48 hrs by microbroth dilution method
# Trichosporon asahii [23] = assay: Antifungal activity against Trichosporon asahii 1188 after 24 hrs by microbroth dilution method; settings: Trichosporon asahii, 1188, 24 h
# Trichosporon asahii [24] = assay: Antifungal activity against Trichosporon asahii 1188 after 48 hrs by microbroth dilution method; settings: Trichosporon asahii, 1188, 48 h
# Lichtheimia corymbifera [25] = assay: Antifungal activity against Absidia corymbifera 272 after 24 hrs by microbroth dilution method; settings: Lichtheimia corymbifera, 272, 24 h
# Lichtheimia corymbifera [26] = assay: Antifungal activity against Absidia corymbifera 272 after 48 hrs by microbroth dilution method; settings: Lichtheimia corymbifera, 272, 48 h
# [27] = system: Trichophyton mentagrophytes; assay: Antifungal activity against Trichophyton mentagrophytes 445 after 72 hrs by microbroth dilution method; settings: Trichophyton mentagrophytes, 445, 72 h
# [28] = system: Trichophyton mentagrophytes; assay: Antifungal activity against Trichophyton mentagrophytes 445 after 120 hrs by microbroth dilution method; settings: Trichophyton mentagrophytes, 445, 120 h
Structure (SMILES),MIC (Staphylococcus aureus [1]),MIC (Staphylococcus aureus [2]),MIC (Staphylococcus aureus [3]),MIC (Staphylococcus aureus [4]),MIC [5],MIC [6],MIC (Enterococcus sp. [7]),MIC (Enterococcus sp. [8]),MIC (Escherichia coli [9]),MIC (Escherichia coli [10]),MIC (Klebsiella pneumoniae [11]),MIC (Klebsiella pneumoniae [12]),MIC (Klebsiella pneumoniae [13]),MIC (Klebsiella pneumoniae [14]),MIC (Candida albicans [15]),MIC (Candida albicans [16]),MIC (Candida tropicalis [17]),MIC (Candida tropicalis [18]),MIC (Pichia kudriavzevii [19]),MIC (Pichia kudriavzevii [20]),also measured
O=C(NC12CC3CC(CC(C3)C1)C2)Oc1ccc(Cl)cc1C(=O)Nc1ccc(Cl)cc1,3.9 µM,15.6 µM,3.9 µM,31.2 µM,3.9 µM,3.9 µM,250 µM,250 µM,> 250 µM,> 250 µM,> 250 µM,> 250 µM,62.5 µM,62.5 µM,> 250 µM,> 250 µM,250 µM,250 µM,125 µM,125 µM,MIC (Nakaseomyces glabratus [21]): > 250 µM; MIC (Nakaseomyces glabratus [22]): > 250 µM; MIC (Trichosporon asahii [23]): 31.2 µM; MIC (Trichosporon asahii [24]): 31.2 µM; MIC (Lichtheimia corymbifera [25]): > 250 µM; MIC (Lichtheimia corymbifera [26]): > 250 µM; MIC [27]: 3.9 µM; MIC [28]: 3.9 µM
O=C(Nc1ccccc1)Oc1ccc(Cl)cc1C(=O)Nc1ccc(F)cc1,7.81 µM,7.81 µM,7.81 µM,7.81 µM,7.81 µM,7.81 µM,250 µM,250 µM,> 500 µM,> 500 µM,250 µM,250 µM,250 µM,250 µM,> 250 µM,> 250 µM,> 250 µM,> 250 µM,> 250 µM,> 250 µM,MIC (Nakaseomyces glabratus [21]): > 250 µM; MIC (Nakaseomyces glabratus [22]): > 250 µM; MIC (Trichosporon asahii [23]): > 250 µM; MIC (Trichosporon asahii [24]): > 250 µM; MIC (Lichtheimia corymbifera [25]): > 250 µM; MIC (Lichtheimia corymbifera [26]): > 250 µM; MIC [27]: 3.9 µM; MIC [28]: 15.6 µM
O=C(NCc1ccccc1)Oc1ccccc1C(=O)Nc1ccccc1,250 µM,250 µM,500 µM,500 µM,500 µM,500 µM,> 500 µM,> 500 µM,> 500 µM,> 500 µM,> 500 µM,> 500 µM,> 500 µM,> 500 µM,125 µM,125 µM,125 µM,125 µM,125 µM,125 µM,MIC (Nakaseomyces glabratus [21]): 250 µM; MIC (Nakaseomyces glabratus [22]): 250 µM; MIC (Trichosporon asahii [23]): 125 µM; MIC (Trichosporon asahii [24]): 125 µM; MIC (Lichtheimia corymbifera [25]): > 500 µM; MIC (Lichtheimia corymbifera [26]): > 500 µM; MIC [27]: 15.6 µM; MIC [28]: 15.6 µM
O=C(NC12CC3CC(CC(C3)C1)C2)Oc1ccc(Cl)cc1C(=O)Nc1ccc(Br)cc1,0.98 µM,1.95 µM,1.95 µM,3.9 µM,0.98 µM,1.95 µM,> 500 µM,> 500 µM,> 250 µM,> 250 µM,> 250 µM,> 250 µM,31.2 µM,125 µM,> 125 µM,> 125 µM,> 125 µM,> 125 µM,> 125 µM,> 125 µM,MIC (Nakaseomyces glabratus [21]): > 125 µM; MIC (Nakaseomyces glabratus [22]): > 125 µM; MIC (Trichosporon asahii [23]): > 125 µM; MIC (Trichosporon asahii [24]): > 125 µM; MIC (Lichtheimia corymbifera [25]): > 125 µM; MIC (Lichtheimia corymbifera [26]): > 125 µM; MIC [27]: 7.81 µM; MIC [28]: 7.81 µM
O=C(Nc1ccccc1)Oc1ccc(Cl)cc1C(=O)Nc1ccc(Cl)cc1,31.2 µM,31.2 µM,31.2 µM,31.2 µM,31.2 µM,31.2 µM,500 µM,500 µM,500 µM,500 µM,500 µM,500 µM,62.5 µM,62.5 µM,> 125 µM,> 125 µM,> 125 µM,> 125 µM,62.5 µM,62.5 µM,MIC (Nakaseomyces glabratus [21]): > 125 µM; MIC (Nakaseomyces glabratus [22]): > 125 µM; MIC (Trichosporon asahii [23]): 62.5 µM; MIC (Trichosporon asahii [24]): 62.5 µM; MIC (Lichtheimia corymbifera [25]): > 125 µM; MIC (Lichtheimia corymbifera [26]): > 125 µM; MIC [27]: 1.95 µM; MIC [28]: 1.95 µM
O=C(NCc1ccccc1)Oc1ccc(Cl)cc1C(=O)Nc1ccc(Br)cc1,≤ 0.49 µM,0.98 µM,≤ 0.49 µM,1.95 µM,≤ 0.49 µM,0.98 µM,> 500 µM,> 500 µM,> 500 µM,> 500 µM,> 500 µM,> 500 µM,> 500 µM,> 500 µM,62.5 µM,62.5 µM,125 µM,125 µM,62.5 µM,62.5 µM,MIC (Nakaseomyces glabratus [21]): 31.2 µM; MIC (Nakaseomyces glabratus [22]): 31.2 µM; MIC (Trichosporon asahii [23]): 15.6 µM; MIC (Trichosporon asahii [24]): 15.6 µM; MIC (Lichtheimia corymbifera [25]): 7.81 µM; MIC (Lichtheimia corymbifera [26]): 7.81 µM; MIC [27]: 3.9 µM; MIC [28]: 3.9 µM
O=C(NCc1ccccc1)Oc1ccc(Cl)cc1C(=O)Nc1ccc(F)cc1,15.6 µM,15.6 µM,15.6 µM,31.2 µM,15.6 µM,15.6 µM,> 500 µM,> 500 µM,> 500 µM,> 500 µM,> 500 µM,> 500 µM,> 500 µM,> 500 µM,250 µM,> 250 µM,> 250 µM,> 250 µM,250 µM,> 250 µM,MIC (Nakaseomyces glabratus [21]): 125 µM; MIC (Nakaseomyces glabratus [22]): > 250 µM; MIC (Trichosporon asahii [23]): 125 µM; MIC (Trichosporon asahii [24]): > 250 µM; MIC (Lichtheimia corymbifera [25]): 250 µM; MIC (Lichtheimia corymbifera [26]): > 250 µM; MIC [27]: 250 µM; MIC [28]: 250 µM
O=C(NCCc1ccccc1)Oc1ccccc1C(=O)Nc1ccccc1,125 µM,125 µM,125 µM,125 µM,125 µM,125 µM,> 500 µM,> 500 µM,> 500 µM,> 500 µM,> 500 µM,> 500 µM,> 500 µM,> 500 µM,> 500 µM,> 500 µM,> 500 µM,> 500 µM,125 µM,125 µM,MIC (Nakaseomyces glabratus [21]): 250 µM; MIC (Nakaseomyces glabratus [22]): 250 µM; MIC (Trichosporon asahii [23]): > 500 µM; MIC (Trichosporon asahii [24]): > 500 µM; MIC (Lichtheimia corymbifera [25]): > 500 µM; MIC (Lichtheimia corymbifera [26]): > 500 µM; MIC [27]: 62.5 µM; MIC [28]: 62.5 µM
O=C(NC1CCCCC1)Oc1ccc(Cl)cc1C(=O)Nc1ccc(F)cc1,15.6 µM,15.6 µM,31.2 µM,31.2 µM,7.81 µM,7.81 µM,> 125 µM,> 125 µM,> 125 µM,> 125 µM,> 125 µM,> 125 µM,62.5 µM,62.5 µM,> 125 µM,> 125 µM,> 125 µM,> 125 µM,> 125 µM,> 125 µM,MIC (Nakaseomyces glabratus [21]): 125 µM; MIC (Nakaseomyces glabratus [22]): > 125 µM; MIC (Trichosporon asahii [23]): 62.5 µM; MIC (Trichosporon asahii [24]): > 125 µM; MIC (Lichtheimia corymbifera [25]): 125 µM; MIC (Lichtheimia corymbifera [26]): > 125 µM; MIC [27]: 1.95 µM; MIC [28]: 1.95 µM
O=C(Nc1ccccc1)Oc1ccc(Cl)cc1C(=O)Nc1ccc(Br)cc1,≤ 0.49 µM,0.98 µM,≤ 0.49 µM,0.98 µM,≤ 0.49 µM,0.98 µM,500 µM,500 µM,> 500 µM,> 500 µM,> 500 µM,> 500 µM,> 500 µM,> 500 µM,> 500 µM,> 500 µM,> 500 µM,> 500 µM,250 µM,250 µM,MIC (Nakaseomyces glabratus [21]): 125 µM; MIC (Nakaseomyces glabratus [22]): 125 µM; MIC (Trichosporon asahii [23]): 125 µM; MIC (Trichosporon asahii [24]): 125 µM; MIC (Lichtheimia corymbifera [25]): > 500 µM; MIC (Lichtheimia corymbifera [26]): > 500 µM; MIC [27]: 3.9 µM; MIC [28]: 3.9 µM
